From ChEMBL document CHEMBL1177857, “Functionalized aurones as inducers of NAD(P)H:quinone oxidoreductase 1 that activate AhR/XRE and Nrf2/ARE signaling pathways: synthesis, evaluation and SAR” (Eur J Med Chem, 2010)

Key:
[1] = Cytotoxicity against mouse Hepa-1c1c7 cells assessed as cell survival at 25 uM after 48 hrs by MTT assay; type: cell-based; conditions: read-out: Activity
Procedure, shortened: (§1)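 MTT (0.5 mg/ml) added for 3 h at 37 °C, formazan dissolved in DMSO and read at 590 nm. Survival (%) = (A treated − A blank)/(A untreated − A blank) × 100.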

[2] = Cytotoxicity against mouse Hepa-1c1c7 cells assessed as cell survival at 5 uM after 48 hrs by MTT assay; type: cell-based; conditions: read-out: Activity; procedure, shortened: as §1
[3] = target: T1, CYP1A1 (Mus musculus, UniProt P30561); assay: Induction of Ah receptor in mouse Hepa-1c1c7 cells assessed as induction of CYP1A1 activity at 10 uM after 48 hrs by EROD assay relative to control; type: cell-based; conditions: probe ethoxyresorufin (EROD), read-out: FC
T1 sequence (P30561 whole entry): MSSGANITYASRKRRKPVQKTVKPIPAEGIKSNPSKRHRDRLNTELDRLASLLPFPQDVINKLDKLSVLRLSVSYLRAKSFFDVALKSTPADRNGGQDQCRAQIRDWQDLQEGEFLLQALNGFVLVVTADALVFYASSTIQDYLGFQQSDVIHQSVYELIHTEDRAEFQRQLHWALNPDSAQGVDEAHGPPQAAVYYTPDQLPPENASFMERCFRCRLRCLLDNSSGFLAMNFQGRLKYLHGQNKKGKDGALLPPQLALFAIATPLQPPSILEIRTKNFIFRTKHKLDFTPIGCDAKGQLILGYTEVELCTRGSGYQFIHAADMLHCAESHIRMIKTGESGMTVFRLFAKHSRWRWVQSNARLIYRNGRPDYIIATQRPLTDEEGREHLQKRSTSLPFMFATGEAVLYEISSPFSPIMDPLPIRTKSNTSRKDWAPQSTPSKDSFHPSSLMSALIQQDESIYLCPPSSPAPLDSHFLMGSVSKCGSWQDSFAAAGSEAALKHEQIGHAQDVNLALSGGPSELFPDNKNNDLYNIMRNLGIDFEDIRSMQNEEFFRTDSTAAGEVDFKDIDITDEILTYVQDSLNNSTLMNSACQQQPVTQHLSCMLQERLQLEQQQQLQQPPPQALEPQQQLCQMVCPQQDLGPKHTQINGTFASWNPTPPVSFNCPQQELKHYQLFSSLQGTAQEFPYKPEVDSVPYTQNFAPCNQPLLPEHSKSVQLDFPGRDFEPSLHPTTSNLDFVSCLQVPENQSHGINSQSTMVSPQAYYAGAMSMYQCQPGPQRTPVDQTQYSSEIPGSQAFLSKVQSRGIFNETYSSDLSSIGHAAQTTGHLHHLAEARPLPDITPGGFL
Procedure, shortened: (§2)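 Hepa1c1c7 cells at 10⁴/well grown 24 h, then given compound at one fixed concentration for 48 h. After a PBS wash, cells incubated 40 min at 37 °C with 5 µM 7-ethoxyresorufin plus 2 mM salicylamide. Resorufin fluorescence read at ex 530/em 590 nm. Fold induction = (F cells+compound − F blank)/(F control − F blank); mean ± SD, n = 3.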

[4] = Induction of NQO1 activity in mouse Hepa-1c1c7 cells at 5 uM after 48 hrs relative to control
[5] = target: T1, CYP1A1; assay: Induction of Ah receptor in mouse Hepa-1c1c7 cells assessed as induction of CYP1A1 activity at 25 uM after 48 hrs by EROD assay relative to control; type: cell-based; conditions: probe ethoxyresorufin (EROD), read-out: FC; procedure, shortened: as §2
[6] = Induction of NQO1 activity in mouse Hepa-1c1c7 cells at 25 uM after 48 hrs relative to control
[7] = target: T1, CYP1A1; assay: Induction of Ah receptor in mouse Hepa-1c1c7 cells assessed as induction of CYP1A1 activity at 5 uM after 48 hrs by EROD assay relative to control; type: cell-based; conditions: probe ethoxyresorufin (EROD), read-out: FC; procedure, shortened: as §2
[8] = Induction of NQO1 activity in mouse Hepa-1c1c7 cells at 1 uM after 48 hrs relative to control

SMILES	fold induction at 48 h, 10 µM [3]	fold change (FC) [4]	fold induction at 48 h, 25 µM [5]	fold change (FC) [6]	fold induction at 48 h, 5 µM [7]	viability at 48 h, 25 µM [1]	viability at 48 h, 5 µM [2]	fold change (FC) [8]
COc1cc(OC)c2c(c1)O/C(=C\c1cccc(O)c1O)C2=O	0.97	2.53	–	–	–	–	88%	–
COc1cc(OC)c2c(c1)OC(=O)/C2=C\c1ccccc1Cl	0.97	2.12	–	–	–	–	90%	–
COc1cc(OC)c2c(c1)O/C(=C\c1cccc(Cl)c1)C2=O	–	3.98	–	–	1.18	–	103%	–
COc1cc(OC)c2c(c1)O/C(=C\c1ccccc1Cl)C2=O	–	5.6	–	–	1.55	–	105%	–
COc1cc(OC)c2c(c1)O/C(=C\c1cccc(O)c1)C2=O	–	1.2	1.16	2.07	–	100%	104%	–
COc1cc(OC)c2c(c1)OC(=O)/C2=C\c1ccccc1OC	–	1.79	1.03	3.57	–	107%	118%	–
COc1cc(OC)c2c(c1)O/C(=C\c1ccccn1)C2=O	0.98	2.26	–	–	–	–	92%	–
COc1cc(OC)c2c(c1)O/C(=C\c1cccc(F)c1)C2=O	–	4.47	–	–	1.48	–	89%	–
COc1cc(OC)c2c(c1)O/C(=C\c1ccccc1F)C2=O	–	–	–	–	–	–	66%	2.6
COc1cc(OC)c2c(c1)OC(=O)/C2=C\c1ccccc1	–	1.43	1.04	2.1	–	96%	100%	–
COc1cc(/C=C2\Oc3cc(O)cc(O)c3C2=O)ccc1O	–	1.53	1.06	2.54	–	98%	97%	–
COc1cc(OC)c2c(c1)O/C(=C\c1ccc(F)cc1)C2=O	–	–	–	–	–	–	93%	2.16
COc1cc(OC)c2c(c1)O/C(=C\c1ccncc1)C2=O	–	1.82	1.73	4.5	–	110%	101%	–
COc1cccc(/C=C2\Oc3cc(O)cc(O)c3C2=O)c1	1.13	2.15	–	–	–	–	112%	–
COc1ccc(/C=C2\Oc3cc(OC)cc(OC)c3C2=O)cc1 [4,4',6-TRIMETHOXY-AURONE]	–	1.06	–	0.91	–	87%	93%	–
COc1cc(OC)c2c(c1)O/C(=C\c1ccc(C)cc1)C2=O	–	1.34	–	1.34	–	93%	89%	–
COc1cc(OC)c2c(c1)O/C(=C\c1ccc(N(C)C)cc1)C2=O	–	1.16	–	0.96	–	98%	101%	–
COc1cc(OC)c2c(c1)O/C(=C\c1ccc(N3CCN(C)CC3)cc1)C2=O	–	1.25	–	1.4	–	89%	93%	–

More lines, main results first:

fold induction at 48 h, 10 µM [3]	fold change (FC) [4]	fold induction at 48 h, 25 µM [5]	fold change (FC) [6]	fold induction at 48 h, 5 µM [7]	SMILES	viability at 48 h, 25 µM [1]	viability at 48 h, 5 µM [2]	fold change (FC) [8]
1	2.2	–	–	–	O=C1/C(=C/c2ccccc2F)Oc2cc(O)cc(O)c21	96%	110%	–
–	1.51	1.24	2.55	–	O=C1/C(=C/c2ccc(Cl)cc2)Oc2cc(O)ccc21 [6-HYDROXY-4'-CHLORO AURONE]	–	120%	–
–	1.23	1.05	1.95	–	O=C1/C(=C/c2ccc(O)cc2)Oc2cc(O)cc(O)c21	98%	105%	–
2.01	2.65	–	–	–	O=C1/C(=C/c2ccccc2O)Oc2ccc(O)cc21	104%	99%	–
–	1.64	1.08	2.92	–	O=C1/C(=C/c2cccc(O)c2)Oc2cc(O)ccc21	106%	112%	–
1.18	2.64	–	–	–	O=C1/C(=C/c2ccccc2Cl)Oc2cc(O)cc(O)c21	–	101%	–
2.95	4.68	–	–	–	O=C1/C(=C/c2cccc(Cl)c2)Oc2ccc(O)cc21	–	101%	–
–	1.45	1.07	2.11	–	O=C1/C(=C/c2ccccc2O)Oc2cc(O)ccc21	102%	113%	–
1.04	2.49	–	–	–	O=C1Oc2ccc(O)cc2/C1=C/c1ccc(Cl)cc1	–	90%	–
1.12	2.43	–	–	–	O=C1Oc2ccc(O)cc2/C1=C/c1ccccc1O	–	115%	–
–	3.1	1.68	–	–	COc1ccccc1/C=C1\Oc2ccc(O)cc2C1=O	95%	97%	–
1.05	2.85	–	–	–	O=C1/C(=C/c2cccc(Cl)c2)Oc2cc(O)ccc21	98%	111%	–
–	1.29	–	1.66	–	O=C1/C(=C/c2cccc(O)c2)Oc2ccc(O)cc21	89%	98%	–
–	1.59	–	1.7	–	O=C1/C(=C/c2ccc(Cl)cc2)Oc2cc(O)cc(O)c21	96%	93%	–
–	1.33	–	1.71	–	O=C1/C(=C/c2ccccc2Cl)Oc2ccc(O)cc21	94%	98%	–
